From ChEMBL document CHEMBL4229490, “Cytotoxic and NF-κB and mitochondrial transmembrane potential inhibitory pentacyclic triterpenoids from Syzygium corticosum and their semi-synthetic derivatives” (Bioorg Med Chem, 2018)
Values after ≈ are worked out from the molar mass of the structure shown.

Key:
HT-29 [1] = assay: Cytotoxicity against human HT-29 cells assessed as reduction in cell viability after 72 hrs by CellTiter 96 aqueous one solution assay; assay type: functional, cell-based; details: HT-29, 72 h
Outline: (§1)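 Cells grown in RPMI 1640 with 10% FBS, penicillin and streptomycin; log-phase cells trypsinized, seeded, left overnight at 37 °C in 5% CO₂, then exposed 72 h to samples diluted from DMSO, with DMSO vehicle and paclitaxel control. Viability read by absorbance. IC50 taken relative to vehicle by nonlinear regression; triplicate, three independent experiments.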

MDA-MB-435 = assay: Cytotoxicity against human MDA-MB-435 cells assessed as reduction in cell viability after 72 hrs by CellTiter 96 aqueous one solution assay; assay type: functional, cell-based; details: MDA-MB-435, 72 h; outline: as §1
OVCAR-3 = assay: Cytotoxicity against human OVCAR3 cells assessed as reduction in cell viability after 72 hrs by CellTiter 96 aqueous one solution assay; assay type: functional, cell-based; details: OVCAR-3, 72 h; outline: as §1
Transcription factor p65 = Transcription factor p65 (Homo sapiens, UniProt Q04206); assay: Inhibition of biotinylated consensus sequence binding to NF-kB p65 in human HeLa nuclear extracts after 3 hrs by ELISA
Chain of Transcription factor p65 (Q04206 whole entry): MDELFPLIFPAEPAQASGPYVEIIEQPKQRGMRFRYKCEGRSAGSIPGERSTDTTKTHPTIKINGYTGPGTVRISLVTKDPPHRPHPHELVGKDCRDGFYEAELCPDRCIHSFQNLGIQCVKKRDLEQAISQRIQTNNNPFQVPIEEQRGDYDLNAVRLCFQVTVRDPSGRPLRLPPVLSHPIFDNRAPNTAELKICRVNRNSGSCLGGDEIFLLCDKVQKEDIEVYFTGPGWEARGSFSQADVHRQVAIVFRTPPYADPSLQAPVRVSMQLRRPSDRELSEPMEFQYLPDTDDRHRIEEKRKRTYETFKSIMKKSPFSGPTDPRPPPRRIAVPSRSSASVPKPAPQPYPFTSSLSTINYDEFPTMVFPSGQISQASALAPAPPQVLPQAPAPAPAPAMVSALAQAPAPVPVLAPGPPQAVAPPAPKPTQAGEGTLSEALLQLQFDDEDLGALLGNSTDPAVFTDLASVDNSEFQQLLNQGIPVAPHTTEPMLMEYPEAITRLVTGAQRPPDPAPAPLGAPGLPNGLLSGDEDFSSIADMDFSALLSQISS

HT-29 [2] = assay: Inhibition of mitochondrial membrane potential in human HT-29 cells after 3 hrs by JC-1 staining based fluorescence assay; assay type: functional, cell-based; details: HT-29, 3 h
MDA-MB-231 = assay: Cytotoxicity against human MDA-MB-231 cells assessed as reduction in cell viability after 72 hrs by CellTiter 96 aqueous one solution assay; assay type: functional, cell-based; details: MDA-MB-231, 72 h; outline: as §1
HeLa = assay: Cytotoxicity against human HeLa cells assessed as reduction in cell viability after 72 hrs by CellTiter 96 aqueous one solution assay; assay type: functional, cell-based
DU-145 = assay: Cytotoxicity against human DU145 cells assessed as reduction in cell viability after 72 hrs by CellTiter 96 aqueous one solution assay; assay type: functional, cell-based; details: DU-145, 72 h

Row | Compound | IC50 (HT-29 [1]) | IC50 (MDA-MB-435) | IC50 (OVCAR-3) | IC50 (Transcription factor p65) | IC50 (HT-29 [2]) | IC50 (MDA-MB-231) | IC50 (HeLa) | IC50 (DU-145)
1 | COc1cc2c(=O)oc3c(OC)c(O)cc4c(=O)oc(c1OC)c2c34 | > 10 µM | > 10 µM | > 10 µM | 1.6 µM | > 10 µM | – | – | –
2 | C=C(C)[C@@H]1CC[C@]2(C(=O)O)CC[C@]3(C(=O)O)[C@H](CC[C@@H]4[C@@]5(C)CC[C@H](O)C(C)(C)[C@@H]5CC[C@]43C)[C@@H]12 | > 10 µM | > 10 µM | > 10 µM | > 10 µM | > 10 µM | > 10 µM | – | –
3 | COc1c(C)c(O)c2c(=O)cc(-c3ccc(O)cc3)oc2c1C [SIDEROXYLIN] | > 10 µM | > 10 µM | > 10 µM | > 10 µM | > 10 µM | > 10 µM | – | –
4 | C=C(C)[C@@H]1CC[C@]2(C(=O)O)CC[C@]3(C)[C@H](CC[C@@H]4[C@@]5(C)CC[C@H](O)C(C)(C)[C@@H]5CC[C@]43C)[C@@H]12 [BETULINIC ACID] | > 10 µM | – | – | – | 3.5 µM | > 10 µM | – | –
5 | CC1(C)CC[C@]2(C(=O)O)CC[C@]3(C)C(=CC[C@@H]4[C@@]5(C)CC[C@H](O)C(C)(C)[C@@H]5CC[C@]43C)[C@@H]2C1 [OLEANOLIC_ACID] | > 10 µM | > 10 µM | > 10 µM | 2.4 µM | > 10 µM | > 10 µM | – | –
6 | CC(=O)/C=C/[C@@]1(O)C(C)=CC(=O)CC1(C)C | > 10 µM | > 10 µM | > 10 µM | – | > 10 µM | – | – | –
7 | CC1=CC(=O)CC(C)(C)[C@H]1/C=C/[C@@H](C)O | > 10 µM | > 10 µM | > 10 µM | – | – | > 10 µM | – | –
8 | COc1c(O)cc2c(=O)oc3c4c(cc5c(=O)oc1c2c35)OCO4 | > 10 µM | > 10 µM | > 10 µM | – | > 10 µM | > 10 µM | – | –
9 | C=C(C)[C@@H]1CC[C@]2(C(=O)O)CC[C@]3(C)[C@H](CC[C@@H]4[C@@]5(C)C[C@@H](O)[C@H](OC(=O)/C=C/c6ccc(O)cc6)C(C)(C)[C@@H]5CC[C@]43C)[C@@H]12 | > 10 µM | > 10 µM | > 10 µM | 4.7 µM | > 10 µM | > 10 µM | – | –
10 | C=C(C)[C@@H]1CC[C@]2(CO)CC[C@]3(C)[C@H](CC[C@@H]4[C@@]5(C)CC[C@H](O)C(C)(C)[C@@H]5CC[C@]43C)[C@@H]12 [BETULIN] | > 10 µM | > 10 µM | > 10 µM | 8.8 µM | > 10 µM | > 10 µM | – | –
11 | CC1(C)C[C@H](O)C[C@@]2(C)OC(=O)C=C12 [LOLIOLIDE] | > 10 µM | > 10 µM | > 10 µM | > 10 µM | > 10 µM | > 10 µM | – | –
12 | COc1c(C)c(O)c2c(c1C)O[C@H](c1ccc(O)cc1)CC2=O | > 10 µM | 6 µM | > 10 µM | – | – | > 10 µM | – | –
13 | C[C@H]1[C@H](C)CC[C@]2(CO)CC[C@]3(C)C(=CC[C@@H]4[C@@]5(C)CC[C@H](O)C(C)(C)[C@@H]5CC[C@]43C)[C@H]12 [UVAOL] | > 10 µM | > 10 µM | > 10 µM | > 10 µM | > 10 µM | > 10 µM | – | –
14 | CC(=O)CC[C@@H](C1=C[C@@](C)(O)CCC1=O)C(C)C | > 10 µM | > 10 µM | > 10 µM | – | – | > 10 µM | – | –
15 | C=C(C)[C@@H]1CC[C@]2(C(=O)O)CC[C@]3(C)[C@H](CC[C@@H]4[C@@]5(C)CC[C@H](OC(=O)/C=C/c6ccc(O)c(OC)c6)C(C)(C)[C@@H]5CC[C@]43C)[C@@H]12 | > 10 µM | – | – | 5.4 µM | 0.51 µM | > 10 µM | – | –
16 | COc1c(OC)c2oc(=O)c3cc4c(c5oc(=O)c(c1OC)c2c53)OCO4 | > 10 µM | > 10 µM | > 10 µM | > 10 µM | > 10 µM | – | – | –
17 | C=C(C)[C@H](O)CC[C@](C)(O)[C@H]1CC[C@]2(C)[C@@H]1CC[C@@H]1[C@@]3(C)CC[C@H](O)C(C)(C)[C@@H]3CC[C@]12C | > 10 µM | > 10 µM | > 10 µM | – | – | > 10 µM | – | –
18 | C=C(C)[C@@H]1CC[C@]2(C(=O)OC)CC[C@]3(C(=O)O)[C@H](CC[C@@H]4[C@@]5(C)CC[C@H](O)C(C)(C)[C@@H]5CC[C@]43C)[C@@H]12 | > 10 µM | – | – | 1.5 µM | > 10 µM | > 10 µM | – | –
19 | CC(=O)/C=C/[C@]12O[C@@]1(C)C[C@@H](O)CC2(C)C | > 10 µM | > 10 µM | > 10 µM | – | – | > 10 µM | – | –
20 | COc1cc(C=O)cc(OC)c1O | > 10 µM | > 10 µM | > 10 µM | – | – | > 10 µM | – | –
21 | CC(=O)O[C@H]1C(=O)[C@@]2(C)[C@H]([C@H](OC(=O)c3ccccc3)[C@]3(O)C[C@H](OC(=O)[C@H](O)[C@@H](NC(=O)c4ccccc4)c4ccccc4)C(C)=C1C3(C)C)[C@]1(OC(C)=O)CO[C@@H]1C[C@@H]2O [PACLITAXEL] | 0.009 µM | 0.013 µM | 0.013 µM | – | – | 0.017 µM | – | –
22 | CC1(C)CC[C@]2(CO)CC[C@]3(C)C(=CC[C@@H]4[C@@]5(C)CC[C@H](O)C(C)(C)[C@@H]5CC[C@]43C)[C@@H]2C1 [ERYTHRODIOL] | > 10 µM | > 10 µM | > 10 µM | > 10 µM | > 10 µM | > 10 µM | – | –
23 | CC1=CC(=O)CC(C)(C)[C@@]1(O)/C=C/[C@@H](C)O [BLUMENOL A] | > 10 µM | > 10 µM | > 10 µM | > 10 µM | > 10 µM | > 10 µM | – | –
24 | C[C@H]1[C@H](C)CC[C@]2(C(=O)O)CC[C@]3(C)C(=CC[C@@H]4[C@@]5(C)CC[C@H](OC(=O)c6ccc(Cl)cc6)C(C)(C)[C@@H]5CC[C@]43C)[C@H]12 | > 10 µM | – | – | > 10 µM | > 10 µM | > 10 µM | – | –
25 | C[C@H]1[C@H](C)CC[C@]2(C(=O)O)CC[C@]3(C)C(=CC[C@@H]4[C@@]5(C)CC[C@H](O)C(C)(C)[C@@H]5CC[C@]43C)[C@H]12 [URSOLIC ACID] | 11.1 mg/L | 13.1 mg/L | – | 0.031 µM | 3.5 µM | 5.9 µM | 11.1 to 13.1 mg/L (≈ 24.3 to 28.7 µM) | 11.1 to 13.1 mg/L (≈ 24.3 to 28.7 µM)
26 | C=C(C)[C@@H]1CC[C@]2(C(=O)O)CC[C@]3(CO)[C@H](CC[C@@H]4[C@@]5(C)CC[C@H](O)C(C)(C)[C@@H]5CC[C@]43C)[C@@H]12 | > 10 µM | > 10 µM | > 10 µM | > 10 µM | > 10 µM | > 10 µM | – | –
27 | C=C(C)[C@@H]1CC[C@]2(C(=O)O)CC[C@]3(C)[C@H](CC[C@@H]4[C@@]5(C)C[C@@H](O)[C@H](O)C(C)(C)[C@@H]5CC[C@]43C)[C@@H]12 [ALPHITOLIC ACID] | > 10 µM | > 10 µM | > 10 µM | 8.7 µM | > 10 µM | > 10 µM | – | –
